Source: PubChem BioAssay
Hits are enriched below; roughly 7.4% of the tested compounds scored in any of these assays.
S1P1 ag-PAM: agonists and agonism potentiators of human S1P1 receptor. P21453. S1P1 CRE-bla cells, forskolin, beta-lactamase FRET, potentiator mode; S1P1 agonist co-added at EC20, 2 nM; 100% = saturating reference agonist, 0% = basal. activation, % at 9.5 µM. 0.57% of 56,000 active. AID 449;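 active means activation above a cutoff set at the mean activation of all tested compounds plus 3 SD, cut at about 54% in these data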;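 further: forskolin at 4 µM as EC80 and the EC20 agonist is SEW2871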
Target sequence (P21453 whole entry, looked up): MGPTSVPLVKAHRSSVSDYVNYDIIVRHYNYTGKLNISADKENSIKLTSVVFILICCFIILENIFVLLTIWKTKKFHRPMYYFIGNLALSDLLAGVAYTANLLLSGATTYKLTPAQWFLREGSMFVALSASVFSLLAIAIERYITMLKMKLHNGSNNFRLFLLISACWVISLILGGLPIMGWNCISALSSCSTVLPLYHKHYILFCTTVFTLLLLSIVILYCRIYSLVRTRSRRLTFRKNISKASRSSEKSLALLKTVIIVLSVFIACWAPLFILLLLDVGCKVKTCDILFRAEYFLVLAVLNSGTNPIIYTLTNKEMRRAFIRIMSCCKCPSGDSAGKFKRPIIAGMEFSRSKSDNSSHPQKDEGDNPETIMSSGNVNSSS
JNK3 blocker: blocks human JNK3 kinase activity; 0.61% of 60,000 active; P53779; AID 746; purified JNK3 kinase activity, HTS; inhibition, % at 8 µM; in the data active means inhibition above about 17%
Jurkat tox 60K: reduces viability or proliferation of Jurkat cells. inhibition, % at 4 µM. 1.2% of 56,000 active. AID 463. Jurkat E6.1 viability, ATP luminescence, 48 h;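 active means inhibition above the mean inhibition of all tested compounds plus 3 SD, cut at about 28% in these data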
S1P3 ag: agonists of human S1P3 receptor | Q99500 | S1P3 NFAT-BLA reporter cells, agonism, FRET ratio; relative to 1 µM S1P, basal subtracted | activation, % at 4.5 µM | 0.1% of 60,000 active | AID 373;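 active means activation above the screen-wide mean plus 3 SD, cut at about 4.5% in these data, passing the limit was not always enough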
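Assay system: stable CHO line with human S1P3, Gα16, NFAT-BLA reporter; Detection: FRET β-lactamase substrate fluorescence, excitation 405 nm, 460/535 nm emission ratio, background-subtracted; Read-out: percent activation versus median 1 µM S1P response, basal-subtracted, per plate; Incubation: cells plated overnight, compound 4 h 37 °C, substrate 2 h RT.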
M1 antag: blocks the rat M1 muscarinic receptor response to acetylcholine; P08482; CHO-M1 cells, Fluo-4 calcium, ACh EC80 antagonist mode; active compounds read low; B-score at 10 µM; 3.4% of 64,000 active; AID 628;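 active means calcium fluorescence response, raw or row-and-column corrected B-score, differing from the plate sample mean either way at a set confidence level, mostly lower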
M1 agonist: M1 muscarinic receptor agonism; CHO-M1 cells, Fluo-4 calcium fluorescence, agonist mode; active compounds read high; B-score at 10 µM; 3% of 64,000 active; AID 626;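 active means fluorescence rise, raw or as B-score row- and column-corrected plate score, outside the 99.7% band of its plate's samples, either direction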
A number is an active result; . = inactive; / = no result shown.

SMILES | S1P1 ag-PAM | JNK3 blocker | Jurkat tox 60K | S1P3 ag | M1 antag | M1 agonist
Cc1ccc2[nH]c3c(c2c1)CCc1cn[nH]c1-3 | . | 43.5 | . | . | . | .
Cc1ccc2nc(CCc3nc4ccc(C)cc4o3)oc2c1 | . | . | . | . | . | .
CCOC(=O)C1CCN(CC(=O)Nc2c(C(=O)OC)[nH]c3ccc(Cl)cc23)CC1 | . | . | 44.1 | . | . | .
CCc1ccccc1NC(=O)Cn1nnc(-c2cccnc2)n1 | . | . | . | . | . | .
COc1cccc(-c2nc(-c3ccc(NC(=O)c4cccnc4)cc3)no2)c1 | 59.6 | . | . | . | . | .
CNC(=O)C1C2C=CC3(O2)C1C(=O)N(CCOC)C3C(=O)NCc1ccc(OC)cc1 (stereo not drawn) | / | / | / | / | . | .
O=C(Cc1c(O)c2ccccc2[nH]c1=O)OC1CCCCC1 | . | . | . | . | . | .
O=C(NCc1ccccn1)c1nnc(Cc2ccc(Cl)cc2)o1 | . | . | . | . | . | .
O=C1CCCC2=C1C(c1ccco1)Nc1ccc3ccccc3c12 (stereo not drawn) | . | . | . | . | . | .
CCN(CC(=O)Nc1ccc2c(c1)CCC2)Cc1nc2ccccc2c(=O)[nH]1 | . | . | . | . | . | .
N#Cc1c(NC(=O)CSc2nc(N)cc(=O)[nH]2)sc2c1CCCCCC2 | . | . | 55.7 | . | . | .
COc1cccc2c(=O)c(C/C=C(/C)Cl)c(C)[nH]c12 | / | 18.4 | . | . | . | .
O=C(c1cccc(Cl)c1)N1CCN(Cc2ccccc2F)CC1 | / | . | . | . | . | .
O=c1oc2c(CN3CCCCCC3)c(O)ccc2cc1-c1nc2ccccc2[nH]1 | . | . | . | . | -17.2 | 248
O=C(CCN1C(=O)C2CC=C(Cl)CC2C1=O)Nc1ccccc1O (stereo not drawn) | . | . | . | . | . | .
O=C(c1noc2c1CCc1ccccc1-2)N1CCc2ccccc2C1 | . | . | . | . | / | /
N#CC1=C(N)C(C#N)(C#N)[C@H](c2ccoc2)[C@H]2CN(Cc3ccccc3)CC=C12 | . | . | . | . | . | 25.6
O=C(Nc1ccc(N2CCOCC2)c(Cl)c1)c1cccnc1 | . | . | . | . | . | .
O=C(NCC(c1cccs1)N1CCOCC1)c1ccc(Cl)s1 (stereo not drawn) | . | . | 95.0 | . | . | .
C/C(NCc1cccnc1)=C(\C#N)C(=O)NCc1ccccc1 | . | . | . | . | 2.15 | .
COc1ccc2c(Cl)c(C(N)=O)sc2c1 | . | 18 | . | . | . | .
O=C(O)CC1C(=O)NCCN1Cc1ccc(F)c(F)c1 (stereo not drawn) | . | . | . | . | 1.44 | .
COc1ccccc1OCC(=O)Nc1ccc(S(=O)(=O)Nc2nc(C)cc(C)n2)cc1 | . | . | . | . | . | .
CC(C)(CNC(=O)c1cc2ccccc2o1)N1CCOCC1 | . | . | . | . | . | .
COc1cc(C2Nc3ccc4ncccc4c3C3=C2C(=O)CCC3)cc(OC)c1O (stereo not drawn) | . | . | 71.1 | . | . | .
SMILES | S1P1 ag-PAM | JNK3 blocker | Jurkat tox 60K | S1P3 ag | M1 antag | M1 agonist
CC(C)c1ccc(O)c(NC(=O)c2ncn[nH]2)c1 | . | . | . | . | 2.26 | .
CCc1ccc2nc(NC(=O)c3cc(C)on3)sc2c1 | . | . | 82.3 | . | . | .
CCc1nc(OCc2ccco2)c2sc3nc4c(cc3c2n1)COC(C)(C)C4 | . | . | . | . | . | .
CCCOc1cccc(C(=O)Nc2cccc(NC(=O)c3ccco3)c2)c1 | . | . | . | . | . | 5.98
CCCCN(c1ccccc1)c1ncnc2nc[nH]c12 | . | . | . | . | . | .
CCOc1ccc2oc(-c3ccccc3)c(C(=O)O)c2c1 | / | . | . | . | . | .
Cc1cc(-c2ccccc2)n2ncc(C#N)c2n1 | . | . | . | . | . | .
C(=N\n1cnnc1)/c1ccc2c(c1)OCO2 | . | . | . | . | . | .
COc1ccc(CN(C#N)c2nc(SC)nc(N(C)C)n2)cc1 | . | . | / | . | . | .
Cc1cc(S(=O)(=O)N2CCN(c3ccc(F)cc3)CC2)c(C)s1 | . | . | . | . | . | .
CC1CCCN(CC(=O)Nc2ccc(S(=O)(=O)NC3CCCCC3)cc2)C1 (stereo not drawn) | . | . | . | . | . | .
Cc1nc2scc(-c3ccccc3)c2c(=O)n1/N=C/c1ccco1 | / | / | / | / | . | .
COc1ccc(N(Cc2cc3ccc(C)cc3[nH]c2=O)C(C)=O)cc1 | . | . | . | . | . | .
CC(C)=CCSc1nnc([C@@H](NC(=O)OC(C)(C)C)C(C)C)o1 | . | . | . | . | . | .
COc1cccc(C2=NOC(C(=O)Nc3cc(OC)c(OC)c(OC)c3)C2)c1 (stereo not drawn) | . | 81.0 | . | . | . | .
CCCSc1nnc(Cn2c(=O)sc3ccccc32)n1C | . | . | . | . | . | .
Brc1ccc(C2=Nn3c(nnc3-c3n[nH]c4c3CCC4)SC2)cc1 | . | . | 78.9 | . | . | .
CSc1nc(C)cc(-n2ccc(=O)[nH]c2=O)n1 | . | . | . | . | 1.05 | .
CCN(CC)C(=O)c1sc2nc(-c3cccs3)cc(-c3cccs3)c2c1N | . | . | / | . | . | 14.6
COC(=O)c1c(C)n(-c2ccc(OC)cc2)c2ccc(O)cc12 | 65.6 | . | . | . | . | .
NC(=O)c1oc2ccccc2c1NC(=O)c1ccc(F)cc1 | . | 26.4 | . | . | . | .
Cc1cccc(-c2c3c(=O)n(C)c(=O)n(C)c3c3nnc4ccccc4n23)c1 | / | . | . | . | . | 5.25
Cc1ccc2oc(=O)c3cnn(CC(=O)N4CCCc5ccccc54)c3c2c1 | . | . | . | . | 2.1 | .
c1ccc(Nc2ccccc2Nc2ccccn2)nc1 | . | 42.6 | . | . | . | .
COc1cccc(/C=N/n2c(SC)nnc2-c2ccccc2)c1OC | . | . | . | . | . | .
O=C(CN(CCO)c1ccccc1)NC12CC3CC(CC(C3)C1)C2 | . | . | . | . | . | .
CC(C)(C)OC(=O)N1CCC(C(=O)N[C@H](Cc2ccccc2)C(=O)O)CC1 | . | . | . | . | . | .
Cc1cnn(Cc2ccccc2)c1N | . | . | . | . | . | .
Cc1ccc(S(=O)(=O)N(C)CC(=O)N2CCCc3ccccc32)cc1 | . | . | . | . | . | .
